Experimental data as given in paper PMC12067261 (Proceedings of the National Academy of Sciences of the …, 2025).
In brackets after ≈: the same amount, converted by molar mass. Several values for one entry are separate records, joined by “and”; a condition that tells them apart may be missing. Equal entries are not always repeated. Where two headings read alike, the source gives them in different places.

Experiments:
[1] = as published previously ref 28; cited from earlier work
in vitro = conditions: human, plasma
[2] = system: Mab type strain ATCC19977; assay: microbe, parasite or virus in culture; conditions: Mycobacteroides abscessus, ATCC19977, read-out: IC50 in CAMHB
[3] = system: intracellular M. abscessus ATCC 19977 pTEC27 in THP-1 macrophages; assay: Growth inhibition of intracellular Mab in THP-1 derived macrophages; format: cell-based, Mycobacterium abscessus; conditions: Mycobacteroides abscessus, ATCC19977, THP-1, read-out: MacIC50
Caseum binding = format: in vitro ADME
CYP3A4 mRNA = assay: CYP3A4 induction at the mRNA level in human hepatocytes; format: in vitro ADME
[4] = system: THP-1 derived macrophages; assay: Uptake into THP-1 macrophages; format: in vitro ADME; conditions: intracellular to extracellular concentration ratio
[5] = system: Mab type strain ATCC19977
HepG2 cells = assay: Cytotoxicity assays; format: cell-based, human; conditions: indirect measure of selectivity
[6] = system: Mab ATCC19977 (wild type); format: cell-based, Mycobacterium abscessus subsp. abscessus; conditions: concentration that inhibits 90% growth
Mab ATCC19977 = assay: Spontaneous mutant selection; format: cell-based, Mycobacterium abscessus; conditions: solid medium containing 4× MIC
[7] = Pharmacokinetic studies in mice; format: in vivo, CD-1 mice
[8] = system: Mab ATCC19977 replicating cultures; assay: microbe, parasite or virus in culture; format: cell-based, Mycobacterium abscessus subsp. abscessus
[9] = system: intracellular Mab ATCC19977 in THP-1 macrophages; format: cell-based, Mycobacterium abscessus; conditions: 48 h treatment, compared to the start of treatment
Summary of the method: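 Intracellular bactericidal assay in THP-1-derived macrophages infected with M. abscessus subsp. abscessus ATCC19977. Test compound was added 2 h after infection at 1 and 10 µM and left on for 48 h. Each condition was run in technical triplicate.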

[10] = system: M. abscessus subsp. abscessus ATCC 19977; assay: Efficacy in the GM-CSF KO mouse model of acute Mab infection; format: in vivo, GM-CSF KO (B6.129S-Csf2tm1Mlg/J) mice; conditions: 7 daily oral doses, 25 mg/kg
[11] = system: 76 M. abscessus clinical isolates covering the 3 Mab subspecies; assay: microbe, parasite or virus in culture; format: cell-based, Mycobacterium abscessus; conditions: Mycobacteroides abscessus
[12] = Table 2

**Q.** With `O=C1CCc2c(OC[C@]3(O)CCN(c4c(F)cc(Cl)cc4F)C[C@H]3O)ccc(F)c2N1` [OPC-167832, Quabodepistat] as the molecule, how does the plasma fu [1] read?
**A.** ~ 1%

**Q.** And the fraction unbound (in vitro)?
**A.** 0.0122

**Q.** What about the IC50 [2] of the same molecule?
**A.** 0.12 µM

**Q.** With `CO[C@H]1/C=C/O[C@@]2(C)Oc3c(C)c(O)c4c(c3C2=O)C2=NC3(CCN(CC(C)C)CC3)NC2=C(NC(=O)/C(C)=C\C=C\[C@H](C)[C@H](O)[C@@H](C)[C@@H](O)[C@@H](C)[C@H](OC(C)=O)[C@@H]1C)C4=O` [RBT, Rifabutin] as the molecule, how does the IC50 [3] read?
**A.** 0.7 µM

**Q.** What about the fraction unbound (Caseum binding) of the same molecule?
**A.** 0.0094

**Q.** What about the “CYP3A4 induction @ 1 µM” value (CYP3A4 mRNA; 1 µM) of the same molecule?
**A.** 33 fold and 33.4 fold

**Q.** And the “CYP3A4 induction @ 10 µM” value (CYP3A4 mRNA; 10 µM)?
**A.** 43 fold and 42.7 fold

**Q.** What about the fraction unbound (in vitro; fu human, human plasma) of the same molecule?
**A.** 0.036

**Q.** And the fraction unbound (in vitro; plasma fu (human), Table 2)?
**A.** 0.0384

**Q.** And the “THP-1 IC/EC” value [4]?
**A.** 26

**Q.** What about the IC50 serum shift [5] of the same molecule?
**A.** 8.1 fold

**Q.** And the “HepG2 CC50/MIC” value (HepG2 cells)?
**A.** 154

**Q.** What about the “WT Mab MIC” value [6] of the same molecule?
**A.** 2.0 µM

**Q.** What about the IC50 [2] of the same molecule?
**A.** 1.2 µM

**Q.** What about the frequency of resistance (Mab ATCC19977) of the same molecule?
**A.** 2.6 × 10^−8

**Q.** And the “fAUC/MIC at 10 mg/kg” value ([7]; AUC corrected for fraction unbound)?
**A.** 0.2

**Q.** What about the Bioavailability ([7]; CD-1 mice, oral) of the same molecule?
**A.** 69.2%

**Q.** What about the half-life ([7]; female, CD-1, mouse, plasma) of the same molecule?
**A.** 4.3 h

**Q.** And the clearance ([7]; female, CD-1, mouse, plasma, iv, 5 mg/kg)?
**A.** 10.3 mL/min/kg

**Q.** What about the Vd ([7]; female, CD-1, mouse, plasma, iv, 5 mg/kg, Vd, CD-1 mice, i.v. 5 mg/kg) of the same molecule?
**A.** 3.9 L/kg

**Q.** And the “plasma concentrations relative to potency values” ([7]; oral 25 mg/kg, CD-1 mice)?
**A.** did not achieve therapeutic concentrations

**Q.** What about the MBC ([8]; Mycobacteroides abscessus, ATCC19977, read-out: MBC90) of the same molecule?
**A.** 3.5 µM (≈ 2.96 µg/mL)

**Q.** And the “kill plateau at 8× MIC” value ([8]; replicating cultures, 3 d)?
**A.** approximately 2 log

**Q.** What about the “activity against intracellular Mab in macrophages at 1 and 10 µM” value [9] of the same molecule?
**A.** did not inhibit intracellular growth of Mab

**Q.** And the “effect on lung bacterial burden” value [10]?
**A.** neither reduced lung burden nor prevented bacterial growth

**Q.** And the MIC50 ([11]; read-out: MIC50 against clinical isolates)?
**A.** 4.7 µM (≈ 3.98 µg/mL)

**Q.** And the MIC90 ([11]; read-out: MIC90 against clinical isolates)?
**A.** 9.1 µM (≈ 7.71 µg/mL)

**Q.** With `CO[C@H]1/C=C/O[C@@]2(C)Oc3c(C)c(O)c4c(c3C2=O)C2=NC3(CCN(CC(C)C)CC3)NC2=C(NC(=O)/C(C)=C/C=C/[C@H](C)[C@H](O)[C@@H](C)[C@@H](O)[C@@H](C)[C@H](OC(=O)Nc2c(C)nc3ccccn23)[C@@H]1C)C4=O` [UMN-131] as the molecule, how does the IC50 serum shift [5] read?
**A.** 3.3 fold

**Q.** What about the IC50 ([5]; read-out: IC50 in 1:1 CAMHB:hSerum, 1:1 CAMHB:human serum) of the same molecule?
**A.** 0.2 µM

**Q.** And the IC50 ([5]; read-out: IC50 in CAMHB, CAMHB devoid of plasma proteins)?
**A.** 0.06 µM

**Q.** And the “plasma fu (human)” value [12]?
**A.** 6.55%
